Results published in ChEMBL document CHEMBL5724801, “EUbOPEN Chemogenomics Library - Multiplex” (2024).
Several values for one entry are separate records, joined by “and”; a condition that tells them apart may be missing. Equal entries are not always repeated.

System: Fibroblast
Experiment: Multiplex assay against human fibroblast
Type: toxicity, cell-based
In short: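 Values for tubulin, mitochondrial-mass and membrane-permeability phenotypes are per cents of cells with healthy nuclei. These cells were identified by CellPathfinder machine-learning gating of live cells that had been stained at seeding with Hoechst33342, BioTracker Green Microtubule Cytoskeleton Dye, MitoTracker Red and Annexin V Alexa Fluor 680 and imaged on a CQ1 microscope at 37°C and 5% CO2 after compound addition. The gating first set Hoechst high-intensity objects apart from normal cells, then split normal cells into healthy, pyknosed or fragmented nuclei, and pyknosed cells into mitotic or apoptotic.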

[1] = 12 h, 1 µM, compound concentration 1 uM
[2] = 12 h, 10 µM, compound concentration 10 uM
[3] = 24 h, 1 µM, compound concentration 1 uM
[4] = 24 h, 10 µM, compound concentration 10 uM
[5] = 48 h, 1 µM, compound concentration 1 uM
[6] = 48 h, 10 µM, compound concentration 10 uM

CC(C)(O)C(=O)N1CCN(c2ccc(C(F)(F)F)c(C3=C(c4c[nH]c5ccccc45)C(=O)NC3=O)c2)CC1
Population Apoptotic (%) [1]: 41% and 32%
Population Fragmented Nuclei (%) [1]: 14% and 30%
Population Healthy Nuclei (%) [1]: 68% and 46%
Population Hoechst High Intensity Objects (%) [1]: 2% and 5%
Population Membrane Permeable-Phenotype (%) [1]: 0% and 5%
Population Mitochondria Different-Phenotype (%) [1]: 9% and 5%
Population Mitotic Cells (%) [1]: 58% and 67%
Population Normal (%) [1]: 97% and 94%
Population Pyknosed Nuclei (%) [1]: 17% and 22%
Population Tubulin-Different-Phenotype (%) [1]: 30% and 56%
Total Cell Count [1]: 144 and 170
Population Apoptotic (%) [2]: 33% and 35%
Population Fragmented Nuclei (%) [2]: 17% and 26%
Population Healthy Nuclei (%) [2]: 50% and 31%
Population Hoechst High Intensity Objects (%) [2]: 4% and 6%
Population Mitochondria Different-Phenotype (%) [2]: 25% and 10%
Population Mitotic Cells (%) [2]: 66% and 64%
Population Normal (%) [2]: 96% and 93%
Population Pyknosed Nuclei (%) [2]: 32% and 42%
Population Tubulin-Different-Phenotype (%) [2]: 83% and 90%
Total Cell Count [2]: 125 and 137
Population Apoptotic (%) [3]: 50% and 31%
Population Fragmented Nuclei (%) [3]: 22% and 31%
Population Healthy Nuclei (%) [3]: 61% and 45%
Population Hoechst High Intensity Objects (%) [3]: 1% and 8%
Population Membrane Permeable-Phenotype (%) [3]: 0% and 2%
Population Mitochondria Different-Phenotype (%) [3]: 3% and 8%
Population Mitotic Cells (%) [3]: 50% and 68%
Population Normal (%) [3]: 98% and 91%
Population Pyknosed Nuclei (%) [3]: 16% and 23%
Population Tubulin-Different-Phenotype (%) [3]: 40% and 58%
Total Cell Count [3]: 161 and 176
Population Apoptotic (%) [4]: 26% and 36%
Population Fragmented Nuclei (%) [4]: 24% and 27%
Population Healthy Nuclei (%) [4]: 40% and 33%
Population Hoechst High Intensity Objects (%) [4]: 7% and 3%
Population Membrane Permeable-Phenotype (%) [4]: 2% and 6%
Population Mitochondria Different-Phenotype (%) [4]: 30% and 20%
Population Mitotic Cells (%) [4]: 73% and 63%
Population Normal (%) [4]: 92% and 96%
Population Pyknosed Nuclei (%) [4]: 34% and 39%
Population Tubulin-Different-Phenotype (%) [4]: 79% and 90%
Total Cell Count [4]: 131 and 138
Population Apoptotic (%) [5]: 64% and 41%
Population Fragmented Nuclei (%) [5]: 21% and 33%
Population Healthy Nuclei (%) [5]: 61% and 37%
Population Hoechst High Intensity Objects (%) [5]: 5% and 7%
Population Membrane Permeable-Phenotype (%) [5]: 0% and 1%
Population Mitochondria Different-Phenotype (%) [5]: 12% and 15%
Population Mitotic Cells (%) [5]: 36% and 58%
Population Normal (%) [5]: 94% and 92%
Population Pyknosed Nuclei (%) [5]: 17% and 28%
Population Tubulin-Different-Phenotype (%) [5]: 38% and 67%
Total Cell Count [5]: 155 and 165
Population Apoptotic (%) [6]: 54%
Population Fragmented Nuclei (%) [6]: 33% and 35%
Population Healthy Nuclei (%) [6]: 27% and 25%
Population Hoechst High Intensity Objects (%) [6]: 12% and 6%
Population Membrane Permeable-Phenotype (%) [6]: 0% and 10%
Population Mitochondria Different-Phenotype (%) [6]: 53% and 30%
Population Mitotic Cells (%) [6]: 45%
Population Normal (%) [6]: 87% and 93%
Population Pyknosed Nuclei (%) [6]: 38% and 40%
Population Tubulin-Different-Phenotype (%) [6]: 93% and 83%
Total Cell Count [6]: 123 and 129

O=C1COc2nccc(-c3ccccc3F)c2CN1Cc1cc(C(F)(F)F)cc(C(F)(F)F)c1
Population Apoptotic (%) [1]: 38% and 29%
Population Fragmented Nuclei (%) [1]: 12% and 17%
Population Healthy Nuclei (%) [1]: 74% and 62%
Population Hoechst High Intensity Objects (%) [1]: 2% and 0%
Population Membrane Permeable-Phenotype (%) [1]: 1%
Population Mitochondria Different-Phenotype (%) [1]: 7% and 5%
Population Mitotic Cells (%) [1]: 61% and 70%
Population Normal (%) [1]: 97% and 99%
Population Pyknosed Nuclei (%) [1]: 13% and 20%
Population Tubulin-Different-Phenotype (%) [1]: 27% and 32%
Total Cell Count [1]: 195 and 135
Population Apoptotic (%) [2]: 54% and 37%
Population Fragmented Nuclei (%) [2]: 15% and 24%
Population Healthy Nuclei (%) [2]: 69% and 51%
Population Hoechst High Intensity Objects (%) [2]: 5% and 8%
Population Membrane Permeable-Phenotype (%) [2]: 0% and 4%
Population Mitochondria Different-Phenotype (%) [2]: 10% and 12%
Population Mitotic Cells (%) [2]: 45% and 62%
Population Normal (%) [2]: 94% and 91%
Population Pyknosed Nuclei (%) [2]: 14% and 23%
Population Tubulin-Different-Phenotype (%) [2]: 66% and 50%
Total Cell Count [2]: 161 and 132
Population Apoptotic (%) [3]: 53% and 34%
Population Fragmented Nuclei (%) [3]: 11% and 20%
Population Healthy Nuclei (%) [3]: 74% and 58%
Population Hoechst High Intensity Objects (%) [3]: 3% and 2%
Population Membrane Permeable-Phenotype (%) [3]: 0% and 2%
Population Mitochondria Different-Phenotype (%) [3]: 6% and 3%
Population Mitotic Cells (%) [3]: 46% and 65%
Population Normal (%) [3]: 96% and 97%
Population Pyknosed Nuclei (%) [3]: 14% and 20%
Population Tubulin-Different-Phenotype (%) [3]: 23% and 39%
Total Cell Count [3]: 203 and 142
Population Apoptotic (%) [4]: 66% and 55%
Population Fragmented Nuclei (%) [4]: 18% and 26%
Population Healthy Nuclei (%) [4]: 71% and 56%
Population Hoechst High Intensity Objects (%) [4]: 3% and 6%
Population Membrane Permeable-Phenotype (%) [4]: 0% and 7%
Population Mitochondria Different-Phenotype (%) [4]: 11% and 5%
Population Mitotic Cells (%) [4]: 33% and 45%
Population Normal (%) [4]: 96% and 93%
Population Pyknosed Nuclei (%) [4]: 9% and 16%
Population Tubulin-Different-Phenotype (%) [4]: 57% and 61%
Total Cell Count [4]: 162 and 129
Population Apoptotic (%) [5]: 75% and 31%
Population Fragmented Nuclei (%) [5]: 16% and 29%
Population Healthy Nuclei (%) [5]: 75% and 55%
Population Hoechst High Intensity Objects (%) [5]: 5% and 6%
Population Membrane Permeable-Phenotype (%) [5]: 0% and 1%
Population Mitochondria Different-Phenotype (%) [5]: 4% and 1%
Population Mitotic Cells (%) [5]: 25% and 68%
Population Normal (%) [5]: 94% and 93%
Population Pyknosed Nuclei (%) [5]: 8% and 14%
Population Tubulin-Different-Phenotype (%) [5]: 28% and 25%
Total Cell Count [5]: 210 and 143
Population Apoptotic (%) [6]: 72% and 60%
Population Fragmented Nuclei (%) [6]: 20% and 39%
Population Healthy Nuclei (%) [6]: 72% and 49%
Population Hoechst High Intensity Objects (%) [6]: 2% and 5%
Population Membrane Permeable-Phenotype (%) [6]: 0% and 1%
Population Mitochondria Different-Phenotype (%) [6]: 14% and 8%
Population Mitotic Cells (%) [6]: 27% and 40%
Population Normal (%) [6]: 97% and 94%
Population Pyknosed Nuclei (%) [6]: 6% and 11%
Population Tubulin-Different-Phenotype (%) [6]: 62% and 47%
Total Cell Count [6]: 172 and 144

C[C@H](N)COC(=O)[C@@H](CCCCN)NC(=O)Cc1c(-c2ccc3ccccc3c2)[nH]c2c1ccc1ccccc12
Population Apoptotic (%) [1]: 32% and 50%
Population Fragmented Nuclei (%) [1]: 18% and 25%
Population Healthy Nuclei (%) [1]: 65% and 51%
Population Hoechst High Intensity Objects (%) [1]: 1% and 4%
Population Membrane Permeable-Phenotype (%) [1]: 0% and 5%
Population Mitochondria Different-Phenotype (%) [1]: 7% and 4%
Population Mitotic Cells (%) [1]: 67% and 50%
Population Normal (%) [1]: 98% and 95%
Population Pyknosed Nuclei (%) [1]: 15% and 23%
Population Tubulin-Different-Phenotype (%) [1]: 32% and 36%
Total Cell Count [1]: 179 and 170
Population Apoptotic (%) [2]: 43% and 62%
Population Fragmented Nuclei (%) [2]: 13% and 32%
Population Healthy Nuclei (%) [2]: 69% and 50%
Population Hoechst High Intensity Objects (%) [2]: 2% and 7%
Population Membrane Permeable-Phenotype (%) [2]: 1% and 5%
Population Mitochondria Different-Phenotype (%) [2]: 8% and 6%
Population Mitotic Cells (%) [2]: 56% and 37%
Population Normal (%) [2]: 97% and 92%
Population Pyknosed Nuclei (%) [2]: 16% and 17%
Population Tubulin-Different-Phenotype (%) [2]: 33% and 47%
Total Cell Count [2]: 183 and 167
Population Apoptotic (%) [3]: 53% and 29%
Population Fragmented Nuclei (%) [3]: 16% and 25%
Population Healthy Nuclei (%) [3]: 66% and 54%
Population Hoechst High Intensity Objects (%) [3]: 3% and 7%
Population Membrane Permeable-Phenotype (%) [3]: 0% and 3%
Population Mitochondria Different-Phenotype (%) [3]: 5% and 7%
Population Mitotic Cells (%) [3]: 46% and 70%
Population Normal (%) [3]: 96% and 92%
Population Pyknosed Nuclei (%) [3]: 17% and 20%
Population Tubulin-Different-Phenotype (%) [3]: 30% and 39%
Total Cell Count [3]: 179 and 162
Population Apoptotic (%) [4]: 63% and 50%
Population Fragmented Nuclei (%) [4]: 13% and 36%
Population Healthy Nuclei (%) [4]: 74% and 50%
Population Hoechst High Intensity Objects (%) [4]: 7% and 6%
Population Membrane Permeable-Phenotype (%) [4]: 0% and 5%
Population Mitochondria Different-Phenotype (%) [4]: 5%
Population Mitotic Cells (%) [4]: 36% and 50%
Population Normal (%) [4]: 92% and 93%
Population Pyknosed Nuclei (%) [4]: 11% and 13%
Population Tubulin-Different-Phenotype (%) [4]: 31% and 54%
Total Cell Count [4]: 171 and 159
Population Apoptotic (%) [5]: 72% and 51%
Population Fragmented Nuclei (%) [5]: 21% and 30%
Population Healthy Nuclei (%) [5]: 65% and 50%
Population Hoechst High Intensity Objects (%) [5]: 5% and 2%
Population Membrane Permeable-Phenotype (%) [5]: 0% and 3%
Population Mitochondria Different-Phenotype (%) [5]: 7% and 6%
Population Mitotic Cells (%) [5]: 27% and 48%
Population Normal (%) [5]: 94% and 97%
Population Pyknosed Nuclei (%) [5]: 12% and 18%
Population Tubulin-Different-Phenotype (%) [5]: 26% and 39%
Total Cell Count [5]: 186 and 169
Population Apoptotic (%) [6]: 46% and 55%
Population Fragmented Nuclei (%) [6]: 16% and 36%
Population Healthy Nuclei (%) [6]: 68% and 52%
Population Hoechst High Intensity Objects (%) [6]: 9% and 5%
Population Membrane Permeable-Phenotype (%) [6]: 0% and 7%
Population Mitochondria Different-Phenotype (%) [6]: 4% and 8%
Population Mitotic Cells (%) [6]: 53% and 44%
Population Normal (%) [6]: 90% and 94%
Population Pyknosed Nuclei (%) [6]: 15% and 11%
Population Tubulin-Different-Phenotype (%) [6]: 35% and 54%
Total Cell Count [6]: 185 and 166
